TbHK1 inh: Trypanosoma brucei hexokinase 1 inhibitors, primary screen, biochemical, G6PDH-coupled NADH absorbance, MLSCN library | 220,000 compounds, 0.11% hits | recombinant TbHK1, G6PDH-coupled NADH A340 | hexokinase 1 [Trypanosoma brucei] | AID 1430, 2008 | inhibition, % at 10 µM;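 active = inhibition of 50% or more in the single-dose primary screen; inactive = inhibition below 50%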
HKDC1 inhibitor: HKDC1 hexokinase inhibitors, primary screen, biochemical, fluorescence, uHTS | AID 493160, 2011 | Q2TB90 | inhibition, % at 20 µM | 340,000 compounds, 0.16% hits | recombinant HKDC1, G6PDH/diaphorase resazurin coupled fluorescence;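 active = inhibition above about 35% when tested at 20 µM, limit read from the data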
Target sequence (Q2TB90 whole entry, looked up): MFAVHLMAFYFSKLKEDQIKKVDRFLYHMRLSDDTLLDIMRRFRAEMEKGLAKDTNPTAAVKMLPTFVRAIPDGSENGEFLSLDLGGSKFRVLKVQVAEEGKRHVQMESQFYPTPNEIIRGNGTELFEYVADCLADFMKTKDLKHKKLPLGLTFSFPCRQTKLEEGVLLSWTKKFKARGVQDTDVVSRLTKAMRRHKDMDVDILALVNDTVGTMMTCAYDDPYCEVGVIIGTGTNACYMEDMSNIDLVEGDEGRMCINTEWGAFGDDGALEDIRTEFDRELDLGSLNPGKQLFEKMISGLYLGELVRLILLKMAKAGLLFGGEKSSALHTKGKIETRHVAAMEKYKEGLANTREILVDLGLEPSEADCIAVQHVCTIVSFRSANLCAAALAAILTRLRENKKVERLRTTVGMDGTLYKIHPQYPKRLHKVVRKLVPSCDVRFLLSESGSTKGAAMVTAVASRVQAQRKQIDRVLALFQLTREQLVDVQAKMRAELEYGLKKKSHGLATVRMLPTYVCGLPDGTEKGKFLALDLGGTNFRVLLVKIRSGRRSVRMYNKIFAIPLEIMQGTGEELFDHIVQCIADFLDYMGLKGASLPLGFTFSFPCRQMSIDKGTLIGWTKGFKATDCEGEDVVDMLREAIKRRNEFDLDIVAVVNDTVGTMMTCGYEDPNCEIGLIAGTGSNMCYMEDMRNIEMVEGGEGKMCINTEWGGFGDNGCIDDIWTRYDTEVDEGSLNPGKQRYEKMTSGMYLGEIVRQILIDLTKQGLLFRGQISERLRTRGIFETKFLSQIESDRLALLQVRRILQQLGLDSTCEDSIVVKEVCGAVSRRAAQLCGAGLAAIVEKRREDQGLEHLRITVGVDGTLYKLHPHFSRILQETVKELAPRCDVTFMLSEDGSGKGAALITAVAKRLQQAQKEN
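Test system: Recombinant HKDC1 (HK5) hexokinase enzyme, produced in-house | Input: HKDC1 at 5 µg/mL | Buffer or medium: Tris pH 8.0 buffer with MgCl2, Tween-20, BSA, BME | Schedule: 90 min reaction incubation at room temperature, dark | Technique: Resazurin-to-resorufin fluorescence via G6PDH and diaphorase coupling, 525/613 nm | Controls: DMSO wells with and without enzyme mix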
Autophagy HCS: autophagy modulators in MEF cells, primary screen, imaging, high-content, MEF GFP-LC3; calls only at 10 µM (by protocol); MEF GFP-LC3 puncta imaging; test concentration mostly 10 µM; 190,000 compounds, 0.98% hits;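 active = percentage of spot-positive cells more than 3 SD above its plate mean, without a fluorescence outlier flag or 80% toxicity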
HSV augment: enhancers of HSV replication in host cells, fold increase, host cell viability. HSV replication augmentation in cells. maximum fold increase. 220,000 compounds, 0.005% hits. AID 1956, 2009; in the data active = maximum fold increase above about 1.5; tested in PC3 cells
Dynein cargo inh: inhibitors of GR-EGFP nuclear translocation, primary screen, dynein cargo transport inhibitor project, imaging, high-content, 3617.4 mouse cells; AID 1381, 2008; z-score, hits read low; 220,000 compounds, 0.47% hits; test concentration mostly 20 µM; stimulated with dexamethasone, 1 µM; stronger effect = lower value;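 active = plate z-score of nuclear minus cytoplasmic receptor signal below a set negative limit, without overly bright fluorescence or cell loss, cut at about -3.5 in these data, passing the limit was not always enough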;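 note: z-score of nuclear minus cytoplasmic ring GR-EGFP intensity difference per well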
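Also added: dexamethasone, 1.0 µM final. Medium: tet-free, stripped-serum medium. Detection: fixed, Hoechst-stained cells imaged at 10x for EGFP. Read-out: nuclear-to-cytoplasmic GR-EGFP distribution per well. Times: induction 48 h, compound 1 h, agonist 30 min.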
PERK inhibitor: block of dimerizer-induced PERK translation repression, primary screen, PERK inhibitor project, CHO PERK-DD cells, SEAP luminescence, HTS | Eukaryotic translation initiation factor 2-alpha kinase 3 (Homo sapiens), Q9NZJ5 | CHO PERK-DD fusion, SEAP luminescence translation reporter | inhibition, % at 5.6 µM | 220,000 compounds, 0.17% hits;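 active = inhibition above the mean inhibition of all tested compounds plus 3 SD, set separately per screening campaign, cut at about 2.9% in these data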;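 note: PERK kinase domain activated by AP20187 dimerizer at 100 nM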
Large screens that a line does not name were inactive. The list is not random: actives were taken first. Their share in the collection is about 1.2%.

Nc1nc2c(s1)CCc1c-2cnn1-c1ccccc1	Dynein cargo inh -6
N/C(=N\c1nc(CSc2ccc(Cl)cc2)cc(=O)[nH]1)Nc1cccc2ccccc12	Autophagy HCS active (no result: HSV augment)
COc1cc(NC(=O)c2cccc(Cl)c2)ccc1NC(=O)c1cccs1	Autophagy HCS active
Cc1ccc(C)c(C(=O)COc2ccc(C)nc2[N+](=O)[O-])c1	Dynein cargo inh -4.3
COc1ccc(-c2csc(NC(=S)NC(=O)c3ccco3)n2)cc1	Autophagy HCS active
Cc1ccc(NC(=O)N2C3CCCC2CC(NC(=O)C(C)(C)C)C3)cc1 (configuration not stated)	none (no result: TbHK1 inh, Autophagy HCS, HSV augment, Dynein cargo inh, PERK inhibitor)
CN(CCO)CC(O)Cn1cnc2c1c(=O)n(C)c(=O)n2C (configuration not stated) (tested in a mixture with another compound)	none
COc1ccc(N(CC(=O)NCC2CCCO2)C(=O)CCC(=O)Nc2cc(C)on2)cc1OC (configuration not stated)	none (no result: TbHK1 inh, Autophagy HCS, HSV augment, Dynein cargo inh, PERK inhibitor)
Cc1cc(N)n(-c2ncnc3scc(-c4ccc(Cl)cc4)c23)n1	none
Cc1ccccc1CC(=O)Nc1cccnc1	none (no result: TbHK1 inh, Autophagy HCS, HSV augment, Dynein cargo inh, PERK inhibitor)
Cc1cc(C)c2c3c(c(-c4ccccc4)n2n1)c(=O)n(C)c(=O)n3C	none (no result: TbHK1 inh, Autophagy HCS, HSV augment, Dynein cargo inh, PERK inhibitor)
O=C(O)CNC(=S)N(Cc1ccccc1)Cc1cccnc1	Autophagy HCS active
CC(=O)c1cccc(NC(=O)CCc2nnc3ccc(N4CCOCC4)nn23)c1	none (no result: TbHK1 inh, Autophagy HCS, HSV augment, Dynein cargo inh, PERK inhibitor)
COc1ccc(-n2nnnc2SCC(=O)c2ccc3c(c2)OCCO3)c(OC)c1	PERK inhibitor 4.0 (no result: HSV augment)
CN(C)c1ccc(/C=C2/NC(=O)NC2=O)cc1	none (no result: HSV augment)
O=C1OCC2OC(O)C(O)C(O)C2OC(=O)c2cc(O)c(O)c(O)c2-c2c(O)c(O)c3oc(=O)c4c(c(O)c(O)c5oc(=O)c2c3c54)-c2c1cc(O)c(O)c2O (configuration not stated)	TbHK1 inh 53.9 (no result: HKDC1 inhibitor, Autophagy HCS, PERK inhibitor)
COc1ccc(/C=C/C(=O)c2cc(F)ccc2OC(=O)c2ccccc2)cc1OC	HSV augment inconclusive
CN(CC(=O)Nc1cccc(F)c1)CC(=O)N(C)CC(=O)Nc1ccccc1Br	none (no result: TbHK1 inh, Autophagy HCS, HSV augment, Dynein cargo inh, PERK inhibitor)
CCCN1C(=O)c2cccc3c(N4CCCCC4)ccc(c23)C1=O	Autophagy HCS active, HSV augment inconclusive
O=c1c2c3c(sc2nc2n1CCC2)CCCCC3	Autophagy HCS active
Cc1c2cnn(-c3ccccc3)c(=O)c2c(C)n1CCCC(=O)NCCN1CCN(C)CC1	PERK inhibitor 3.7 (no result: Autophagy HCS)
Cc1ccc(S(=O)(=O)N2c3ccccc3CC2C)cc1 (configuration not stated)	none
COc1ccc(C2=CC(=O)C=CC2=O)cc1	Dynein cargo inh -6.34 (no result: HKDC1 inhibitor, Autophagy HCS)
CCN1CCCC1CNC(=O)c1cc2c(-c3cccc(OC)c3)nn(C)c2s1 (configuration not stated)	none
CC1(C)CC(=O)C2=C(C1)OC(N)=C(C#N)C2c1cn(-c2ccccc2)nc1-c1ccc(F)cc1 (configuration not stated)	Autophagy HCS active
CN1CCN(c2ccc(-c3ccc4ccccc4n3)cc2)CC1	Autophagy HCS active
COc1cc(NC(=O)c2ccc(F)cc2)c(OC)cc1NC(=O)CN1CCOCC1	Autophagy HCS active
COc1cc2c(c(OC)c1O)C(=O)CO2	none (no result: Autophagy HCS)
Nc1[nH]nc2nc3ccccc3cc12	none
O=[N+]([O-])c1ccc(N/N=C/c2cn(-c3ccccc3)nc2-c2ccccc2)cc1	Autophagy HCS active, HSV augment inconclusive
COc1ccc(S(=O)(=O)NCC2CCC(C(=O)NCC(OC)OC)CC2)cc1 (configuration not stated)	PERK inhibitor 3.2
COc1ccc(/C=N/Nc2ccc([N+](=O)[O-])cc2S(=O)(=O)N2CCN(C)CC2)cc1	Autophagy HCS active
COc1cccc(C(=O)/C=C/c2ccc(N3CCCCC3)c([N+](=O)[O-])c2)c1	none
COc1ccc(NS(=O)(=O)c2cc([N+](=O)[O-])ccc2NN=Cc2ccccc2OCC(=O)O)cc1	none (no result: TbHK1 inh, Autophagy HCS, HSV augment, Dynein cargo inh, PERK inhibitor)
